Measured values reported in ChEMBL document CHEMBL1938354 (Eur J Med Chem, 2012).
Activity calls are given as the source filed them. The calls are words filed in the database; no cut-off is given here.

Columns and labels:
[1] = molecular target: Aldo-keto reductase family 1 member B1 (Homo sapiens, UniProt P15121); experiment: Inhibition of human recombinant N-terminus His6-tagged AKR1B1 expressed in Escherichia coli BL21 DE3 assessed as pyridine-3-aldehyde reduction by spectrometric analysis
Homo sapiens = species on record: Homo sapiens; experiment: Selectivity ratio of IC50 for human recombinant N-terminus His6-tagged AKR1B1 to IC50 for human recombinant N-terminus His6-tagged AKR1B10
In short: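 IC50 values for purified recombinant AKR1B1 and AKR1B10 were each determined at 25 °C in 0.1 M potassium phosphate, pH 7.4, with 0.1 mM NADPH and 0.2 mM pyridine-3-aldehyde, by NADPH absorbance at 340 nm. Each IC50 is the mean of at least three determinations. The ratio is AKR1B1 IC50 over AKR1B10 IC50.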

[2] = molecular target: T1, Aldo-keto reductase family 1 member B10 (Homo sapiens, UniProt O60218); experiment: Inhibition of human recombinant N-terminus His6-tagged AKR1B10 expressed in Escherichia coli BL21 DE3 assessed as pyridine-3-aldehyde reduction by spectrometric analysis
In short: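 Purified recombinant 6-His AKR1B10 was assayed at 25 °C in 0.1 M potassium phosphate, pH 7.4, with 0.1 mM NADPH and 0.2 mM pyridine-3-aldehyde. Reductase rate was followed as NADPH absorbance change at 340 nm. IC50 is the mean of at least three determinations.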
Target sequence in this assay (O60218 whole entry): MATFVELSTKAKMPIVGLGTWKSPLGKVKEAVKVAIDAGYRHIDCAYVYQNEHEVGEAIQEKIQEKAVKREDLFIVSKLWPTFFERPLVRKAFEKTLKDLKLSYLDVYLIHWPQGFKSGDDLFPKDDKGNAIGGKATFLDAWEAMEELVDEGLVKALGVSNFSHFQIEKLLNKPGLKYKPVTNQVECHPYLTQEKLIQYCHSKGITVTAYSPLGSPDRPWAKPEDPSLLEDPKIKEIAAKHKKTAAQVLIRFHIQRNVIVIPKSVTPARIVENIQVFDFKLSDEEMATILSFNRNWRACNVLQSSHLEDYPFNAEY

U-937 [3] = experiment: Growth inhibition of AKR1B10-overexpressing human U937 cells at 0.2 uM by trypan blue dye exclusion assay; assay type: functional, cell-based
In short: (§1)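 U937 cells were transiently transfected with pGW1 plasmid carrying AKR1B10 cDNA and resuspended in fresh growth medium. They were seeded at 5 × 10⁴ cells/ml and treated with inhibitor for 0, 24, 48 and 72 h. Viable cells were counted by trypan blue exclusion.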

[4] = molecular target: Aldo-keto reductase family 1 member B10 (Homo sapiens, UniProt O60218, Q303S/V301L); experiment: Competitive inhibition at human recombinant N-terminus His6-tagged AKR1B10 Val301Leu/Gln303Ser double mutant expressed in Escherichia coli BL21 DE3 assessed as inhibition of NADP+ linked geraniol oxidation by fluorescence analysis
[5] = molecular target: Aldo-keto reductase family 1 member B10 (Homo sapiens, UniProt O60218, F123A); experiment: Competitive inhibition at human recombinant N-terminus His6-tagged AKR1B10 Phe123Ala mutant expressed in Escherichia coli BL21 DE3 assessed as inhibition of NADP+ linked geraniol oxidation by fluorescence analysis
In short: (§2)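 Recombinant wild-type or mutant AKR1B10 with N-terminal 6-His tag was expressed in E. coli BL21(DE3) pLysS and purified to homogeneity. The Phe123Ala mutant was made by site-directed mutagenesis. Kinetics used NADP+-linked geraniol oxidation, read by NADPH fluorescence (ex 340/em 455 nm) at 25 °C. Five substrate concentrations (0.5–5 × Km) were run with saturating coenzyme. Ki is the mean of at least three determinations.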

[6] = molecular target: Aldo-keto reductase family 1 member B10 (Homo sapiens, UniProt O60218, Q303S); experiment: Competitive inhibition at human recombinant N-terminus His6-tagged AKR1B10 Gln303Ser mutant expressed in Escherichia coli BL21 DE3 assessed as inhibition of NADP+ linked geraniol oxidation by fluorescence analysis
[7] = molecular target: T1, Aldo-keto reductase family 1 member B10; conditions: HeLa, 0.2 uM
Target sequence in this assay (O60218 whole entry, looked up): as the sequence (O60218 whole entry) above

[8] = molecular target: Aldo-keto reductase family 1 member B10 (Homo sapiens, UniProt O60218, V301L); experiment: Competitive inhibition at human recombinant N-terminus His6-tagged AKR1B10 Val301Leu mutant expressed in Escherichia coli BL21 DE3 assessed as inhibition of NADP+ linked geraniol oxidation by fluorescence analysis
[9] = molecular target: Aldo-keto reductase family 1 member B10 (Homo sapiens, UniProt O60218, S304A); experiment: Competitive inhibition at human recombinant N-terminus His6-tagged AKR1B10 Ser304Ala mutant expressed in Escherichia coli BL21 DE3 assessed as inhibition of NADP+ linked geraniol oxidation by fluorescence analysis
[10] = molecular target: Aldo-keto reductase family 1 member B10 (Homo sapiens, UniProt O60218, Q114T); experiment: Competitive inhibition at human recombinant N-terminus His6-tagged AKR1B10 Gln114Thr mutant expressed in Escherichia coli BL21 DE3 assessed as inhibition of NADP+ linked geraniol oxidation by fluorescence analysis
[11] = molecular target: T2, Aldo-keto reductase family 1 member A1 (Homo sapiens) (UniProt P14550); experiment: Inhibition of human AKR1A1 at 30 uM
T2 sequence (whole entry): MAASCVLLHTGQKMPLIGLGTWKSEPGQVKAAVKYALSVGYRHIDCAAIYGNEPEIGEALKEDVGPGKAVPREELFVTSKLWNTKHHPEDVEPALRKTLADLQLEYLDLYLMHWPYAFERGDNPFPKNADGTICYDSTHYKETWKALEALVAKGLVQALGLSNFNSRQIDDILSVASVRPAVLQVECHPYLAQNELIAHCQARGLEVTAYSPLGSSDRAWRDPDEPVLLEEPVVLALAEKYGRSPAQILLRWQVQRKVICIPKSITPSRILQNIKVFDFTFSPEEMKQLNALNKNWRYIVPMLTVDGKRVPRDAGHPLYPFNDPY

[12] = molecular target: T1, Aldo-keto reductase family 1 member B10; experiment: Inhibition of AKR1B10-mediated farnesal metabolism in human HeLa cells preincubated for 2 hrs measured after 6 hrs following [1-14C]farnesol addition; assay type: cell-based
In short: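 HeLa cells were transfected with pGW1-AKR1B10 and pretreated with inhibitor at a range of concentrations for 2 h. They were then incubated with [1-¹⁴C]farnesol for 6 h, and reduction of the resulting farnesal was analysed. Percent inhibition is the mean of duplicate experiments.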
Target sequence in this assay (O60218 whole entry): as the sequence (O60218 whole entry) above

HeLa [13] = experiment: Cytotoxicity against human HeLa cells after 24 hrs by trypan blue dye exclusion assay; assay type: functional; conditions: read-out: LD50 (the source's name)
[14] = molecular target: Aldo-keto reductase family 1 member B10 (Homo sapiens, UniProt O60218, W220Y); experiment: Competitive inhibition at human recombinant N-terminus His6-tagged AKR1B10 Trp220Tyr mutant expressed in Escherichia coli BL21 DE3 assessed as inhibition of NADP+ linked geraniol oxidation by fluorescence analysis
[15] = molecular target: T1, Aldo-keto reductase family 1 member B10; experiment: Competitive inhibition at human recombinant N-terminus His6-tagged AKR1B10 expressed in Escherichia coli BL21 DE3 assessed as inhibition of NADP+ linked geraniol oxidation by fluorescence analysis; in short: as §2
Target sequence in this assay (O60218 whole entry): as the sequence (O60218 whole entry) above

HeLa [16] = experiment: Growth inhibition of human HeLa cells at 0.2 uM by trypan blue dye exclusion assay; assay type: functional, cell-based
U-937 [17] = experiment: Growth inhibition of human U937 cells at 0.2 uM by trypan blue dye exclusion assay; assay type: functional, cell-based
U-937 [18] = experiment: Growth inhibition of AKR1B10-overexpressing human U937 cells at 1 uM by trypan blue dye exclusion assay; assay type: functional, cell-based; in short: as §1
[19] = molecular target: T1, Aldo-keto reductase family 1 member B10; experiment: Competitive inhibition at human recombinant N-terminus His6-tagged AKR1B10 expressed in Escherichia coli BL21 DE3 assessed as inhibition of NADP+ linked geraniol oxidation by fluorescence analysis
Target sequence in this assay (O60218 whole entry): as the sequence (O60218 whole entry) above

Chain of Aldo-keto reductase family 1 member B10 (Homo sapiens, UniProt O60218, F123A) (O60218 whole entry F123A): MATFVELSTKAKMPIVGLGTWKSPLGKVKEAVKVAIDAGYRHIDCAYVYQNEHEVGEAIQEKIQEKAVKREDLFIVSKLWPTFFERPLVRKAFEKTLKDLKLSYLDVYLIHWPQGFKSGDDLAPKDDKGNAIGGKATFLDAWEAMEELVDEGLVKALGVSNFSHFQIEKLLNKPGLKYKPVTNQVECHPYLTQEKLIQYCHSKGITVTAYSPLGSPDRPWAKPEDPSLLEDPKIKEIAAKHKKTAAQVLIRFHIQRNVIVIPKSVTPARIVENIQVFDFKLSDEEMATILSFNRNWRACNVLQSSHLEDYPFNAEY
Chain of Aldo-keto reductase family 1 member B10 (Homo sapiens, UniProt O60218, Q114T) (O60218 whole entry Q114T): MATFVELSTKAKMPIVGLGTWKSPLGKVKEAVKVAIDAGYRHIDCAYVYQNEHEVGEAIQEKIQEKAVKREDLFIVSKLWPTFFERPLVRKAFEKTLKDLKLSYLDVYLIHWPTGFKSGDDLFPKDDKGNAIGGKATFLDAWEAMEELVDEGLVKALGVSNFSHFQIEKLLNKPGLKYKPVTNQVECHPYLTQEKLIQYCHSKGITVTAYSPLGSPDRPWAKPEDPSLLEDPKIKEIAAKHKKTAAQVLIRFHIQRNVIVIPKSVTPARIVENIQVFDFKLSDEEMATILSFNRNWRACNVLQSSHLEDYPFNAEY
Chain of Aldo-keto reductase family 1 member B10 (Homo sapiens, UniProt O60218, Q303S) (O60218 whole entry Q303S): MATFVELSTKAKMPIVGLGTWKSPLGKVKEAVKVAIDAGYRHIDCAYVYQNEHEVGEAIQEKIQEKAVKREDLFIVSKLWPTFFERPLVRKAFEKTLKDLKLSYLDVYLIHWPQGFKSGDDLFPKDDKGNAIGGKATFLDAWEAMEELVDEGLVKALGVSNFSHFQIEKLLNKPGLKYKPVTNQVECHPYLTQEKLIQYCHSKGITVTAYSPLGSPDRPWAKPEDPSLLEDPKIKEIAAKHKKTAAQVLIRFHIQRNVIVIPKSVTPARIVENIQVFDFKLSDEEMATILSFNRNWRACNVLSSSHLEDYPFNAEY
Chain of Aldo-keto reductase family 1 member B10 (Homo sapiens, UniProt O60218, W220Y) (O60218 whole entry W220Y): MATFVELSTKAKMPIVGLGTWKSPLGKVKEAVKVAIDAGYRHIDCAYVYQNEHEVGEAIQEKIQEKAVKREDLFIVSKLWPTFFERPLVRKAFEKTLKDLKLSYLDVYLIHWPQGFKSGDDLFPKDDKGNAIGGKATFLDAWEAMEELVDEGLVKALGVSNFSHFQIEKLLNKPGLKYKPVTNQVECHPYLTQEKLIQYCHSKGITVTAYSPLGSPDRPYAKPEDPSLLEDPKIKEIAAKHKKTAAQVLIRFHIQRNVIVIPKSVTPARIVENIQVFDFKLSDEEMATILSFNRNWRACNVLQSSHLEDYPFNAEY
Chain of Aldo-keto reductase family 1 member B10 (Homo sapiens, UniProt O60218, S304A) (O60218 whole entry S304A): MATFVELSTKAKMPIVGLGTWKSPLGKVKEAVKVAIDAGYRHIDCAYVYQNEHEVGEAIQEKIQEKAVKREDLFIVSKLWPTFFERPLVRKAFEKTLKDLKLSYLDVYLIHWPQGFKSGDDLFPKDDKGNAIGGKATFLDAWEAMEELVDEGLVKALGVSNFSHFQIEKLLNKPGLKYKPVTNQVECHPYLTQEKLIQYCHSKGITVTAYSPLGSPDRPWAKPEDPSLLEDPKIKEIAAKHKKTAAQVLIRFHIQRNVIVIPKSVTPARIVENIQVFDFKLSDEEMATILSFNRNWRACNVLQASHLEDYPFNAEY
Chain of Aldo-keto reductase family 1 member B10 (Homo sapiens, UniProt O60218, V301L) (O60218 whole entry V301L): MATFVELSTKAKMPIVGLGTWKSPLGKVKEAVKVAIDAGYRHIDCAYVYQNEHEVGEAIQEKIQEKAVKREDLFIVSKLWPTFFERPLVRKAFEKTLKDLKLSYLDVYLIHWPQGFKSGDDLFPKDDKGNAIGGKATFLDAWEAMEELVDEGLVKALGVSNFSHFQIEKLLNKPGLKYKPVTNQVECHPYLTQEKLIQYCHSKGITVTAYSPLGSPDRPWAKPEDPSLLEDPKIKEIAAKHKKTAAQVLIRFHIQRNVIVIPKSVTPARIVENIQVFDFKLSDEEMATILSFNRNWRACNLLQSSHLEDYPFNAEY
Chain of Aldo-keto reductase family 1 member B10 (Homo sapiens, UniProt O60218, Q303S/V301L) (O60218 whole entry V301L/Q303S): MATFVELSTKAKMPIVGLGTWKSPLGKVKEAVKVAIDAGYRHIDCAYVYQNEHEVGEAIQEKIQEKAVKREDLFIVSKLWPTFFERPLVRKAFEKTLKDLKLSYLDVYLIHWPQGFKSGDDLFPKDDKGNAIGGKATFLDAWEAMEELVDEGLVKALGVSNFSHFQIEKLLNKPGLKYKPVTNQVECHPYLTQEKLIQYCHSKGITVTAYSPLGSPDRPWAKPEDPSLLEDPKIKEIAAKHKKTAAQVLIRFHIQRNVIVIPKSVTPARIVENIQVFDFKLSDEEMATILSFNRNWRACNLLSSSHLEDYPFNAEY

Structure (SMILES) | IC50 [1] | Ratio IC50 (Homo sapiens) | IC50 [2] | also measured
O=C(/C=C/c1cccc(O)c1)OCCCc1ccccc1 | 41000 nM | 13 | 3100 nM | –
O=C(/C=C/c1ccc(O)c(O)c1)O[C@@H]1C[C@](O)(C(=O)O)C[C@@H](O)[C@H]1O (relative stereo) [CHLOROGENIC ACID] | – | – | 7900 nM | –
COc1cc(O)ccc1/C=C/C(=O)OCCCc1cccc(O)c1 | 4900 nM | 790 | 6.2 nM | growth inhibition (GI) (U-937 [3]): Active; Ki [4]: 23 nM; Ki [5]: 5.1 nM; Ki [6]: 7.1 nM; inhibition [7]: Active; Ki [8]: 5.8 nM; Ki [9]: 3.5 nM; Ki [10]: 7.6 nM; inhibition [11]: inactive; IC50 [12]: 300 nM; CC50 (HeLa [13]): 36000 nM; Ki [14]: 15 nM; Ki [15]: 2.6 nM; growth inhibition (GI) (HeLa [16]): inactive; growth inhibition (GI) (U-937 [17]): inactive
COc1cc(O)ccc1/C=C/C(=O)OCCc1cccc(O)c1 | 7300 nM | 562 | 13 nM | –
O=C(/C=C/c1ccccc1)OCCc1ccccc1 [PHENETHYL CINNAMATE] | 23000 nM | 1 | 18000 nM | –
COc1cc(O)ccc1/C=C/C(=O)OCCc1ccccc1O | 9500 nM | 558 | 17 nM | –
O=C(/C=C/c1ccc(O)cc1)OCc1ccccc1 | 2200 nM | 17 | 130 nM | –
O=C(/C=C/c1ccc(O)c(O)c1)OCCc1ccccc1 [CAFFEIC ACID PHENETHYL ESTER] | 570 nM | 7 | 80 nM | CC50 (HeLa [13]): 56000 nM; growth inhibition (GI) (U-937 [18]): Active; growth inhibition (GI) (HeLa [16]): inactive; growth inhibition (GI) (U-937 [17]): inactive; Ki [19]: 46 nM
COc1cc(O)ccc1/C=C/C(=O)OCCc1ccc(O)cc1 | 3200 nM | 229 | 14 nM | –
O=C(/C=C/c1ccc(O)cc1)OCCc1ccccc1 | 2200 nM | 31 | 69 nM | –
CC(C)OC(=O)/C=C/c1ccc(O)cc1 [ISOPROPYL 3-(4-HYDROXYPHENYL)ACRYLATE] | 6100 nM | 7 | 920 nM | –
O=C(/C=C/c1ccc(O)c(O)c1)OCc1ccccc1 [BENZYL CAFFEATE] | 400 nM | 2 | 210 nM | –
COc1cc(O)ccc1/C=C/C(=O)OCCc1ccccc1 | 7200 nM | 554 | 13 nM | –
COc1cc(O)ccc1/C=C/C(=O)OCCCc1ccc(O)cc1 | 11000 nM | 478 | 23 nM | –

Now from value to compound, other results behind:

IC50 [1] | Ratio IC50 (Homo sapiens) | IC50 [2] | Structure (SMILES) | also measured
38000 nM | – | 49000 nM | CC(C)=CCc1cc(/C=C/C(=O)O)ccc1O [DRUPANIN] | –
76000 nM | – | 63000 nM | O=C(O)/C=C/c1ccc(O)cc1 [COUMARIC ACID] | –
23000 nM | – | 53000 nM | CC(C)=CCc1cc(/C=C/C(=O)O)cc(CC=C(C)C)c1O [ARTEPILLIN] | –
73000 nM | 4 | 19000 nM | O=C(/C=C/c1cccc(O)c1)OCCc1ccccc1 | –
– | – | 90000 nM | O=C(O)/C=C/c1ccc(O)c(O)c1 [CAFFEIC ACID] | –
– | – | 240 nM | O=C(/C=C/c1ccc(O)c(O)c1)O[C@@H]1[C@H](O)C[C@@](O)(C(=O)O)C[C@H]1OC(=O)/C=C/c1ccc(O)c(O)c1 (relative stereo) | –
6900 nM | 766 | 9 nM | COc1cc(O)ccc1/C=C/C(=O)OCCCc1ccccc1O | –
88 nM | – | 130 nM | O=C(/C=C/c1ccc(O)c(O)c1)O[C@@H]1C[C@](O)(C(=O)O)C[C@@H](OC(=O)/C=C/c2ccc(O)c(O)c2)[C@H]1O (relative stereo) | –
1100 nM | 52 | 21 nM | O=C(/C=C/c1ccc(O)cc1)OCCCc1ccccc1 | –
11000 nM | 688 | 16 nM | COc1cc(O)ccc1/C=C/C(=O)OCCCc1ccccc1 | –
